From ChEMBL document CHEMBL1287657, “Synthesis and biological activities of new furo[3,4-b]carbazoles: potential topoisomerase II inhibitors” (Eur J Med Chem, 2010)
pIC50: −log10 of the molar value. Calls of active or inactive are those of the source. No cut-off for these calls is given here.

Tests used:
[1] = biological target: DNA topoisomerase 2-alpha (Homo sapiens) (UniProt P11388); assay: Inhibition of human topoisomerase 2-mediated relaxation of supercoiled PUC19 DNA at 20 to 50 uM uM after 20 mins using ethidium bromide staining by agarose gel electrophoresis
Outline: (§1)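 Native supercoiled pUC19 plasmid (350 ng) incubated with 4 units human topoisomerase II, with or without compound at several concentrations; etoposide run as reference. Relaxation/cleavage products separated by gel electrophoresis and scored for supercoiled, relaxed and broken DNA forms.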

[2] = biological target: DNA topoisomerase 2-alpha (Homo sapiens) (UniProt P11388); assay: Inhibition of human topoisomerase 2-mediated relaxation of supercoiled PUC19 DNA at 1 to 100 uM uM after 20 mins using ethidium bromide staining by agarose gel electrophoresis; outline: as §1
Calf thymus DNA = assay: Binding affinity to calf thymus DNA assessed as change in melting temperature; assay type: nucleic-acid assay; details: Bos taurus
HL-60 = assay: Cytotoxicity against human HL60 cells; assay type: functional, cell-based
[3] = Cytotoxicity against human HL60/MX2 cells; assay type: functional, cell-based

Chain of DNA topoisomerase 2-alpha (Homo sapiens) (P11388 whole entry): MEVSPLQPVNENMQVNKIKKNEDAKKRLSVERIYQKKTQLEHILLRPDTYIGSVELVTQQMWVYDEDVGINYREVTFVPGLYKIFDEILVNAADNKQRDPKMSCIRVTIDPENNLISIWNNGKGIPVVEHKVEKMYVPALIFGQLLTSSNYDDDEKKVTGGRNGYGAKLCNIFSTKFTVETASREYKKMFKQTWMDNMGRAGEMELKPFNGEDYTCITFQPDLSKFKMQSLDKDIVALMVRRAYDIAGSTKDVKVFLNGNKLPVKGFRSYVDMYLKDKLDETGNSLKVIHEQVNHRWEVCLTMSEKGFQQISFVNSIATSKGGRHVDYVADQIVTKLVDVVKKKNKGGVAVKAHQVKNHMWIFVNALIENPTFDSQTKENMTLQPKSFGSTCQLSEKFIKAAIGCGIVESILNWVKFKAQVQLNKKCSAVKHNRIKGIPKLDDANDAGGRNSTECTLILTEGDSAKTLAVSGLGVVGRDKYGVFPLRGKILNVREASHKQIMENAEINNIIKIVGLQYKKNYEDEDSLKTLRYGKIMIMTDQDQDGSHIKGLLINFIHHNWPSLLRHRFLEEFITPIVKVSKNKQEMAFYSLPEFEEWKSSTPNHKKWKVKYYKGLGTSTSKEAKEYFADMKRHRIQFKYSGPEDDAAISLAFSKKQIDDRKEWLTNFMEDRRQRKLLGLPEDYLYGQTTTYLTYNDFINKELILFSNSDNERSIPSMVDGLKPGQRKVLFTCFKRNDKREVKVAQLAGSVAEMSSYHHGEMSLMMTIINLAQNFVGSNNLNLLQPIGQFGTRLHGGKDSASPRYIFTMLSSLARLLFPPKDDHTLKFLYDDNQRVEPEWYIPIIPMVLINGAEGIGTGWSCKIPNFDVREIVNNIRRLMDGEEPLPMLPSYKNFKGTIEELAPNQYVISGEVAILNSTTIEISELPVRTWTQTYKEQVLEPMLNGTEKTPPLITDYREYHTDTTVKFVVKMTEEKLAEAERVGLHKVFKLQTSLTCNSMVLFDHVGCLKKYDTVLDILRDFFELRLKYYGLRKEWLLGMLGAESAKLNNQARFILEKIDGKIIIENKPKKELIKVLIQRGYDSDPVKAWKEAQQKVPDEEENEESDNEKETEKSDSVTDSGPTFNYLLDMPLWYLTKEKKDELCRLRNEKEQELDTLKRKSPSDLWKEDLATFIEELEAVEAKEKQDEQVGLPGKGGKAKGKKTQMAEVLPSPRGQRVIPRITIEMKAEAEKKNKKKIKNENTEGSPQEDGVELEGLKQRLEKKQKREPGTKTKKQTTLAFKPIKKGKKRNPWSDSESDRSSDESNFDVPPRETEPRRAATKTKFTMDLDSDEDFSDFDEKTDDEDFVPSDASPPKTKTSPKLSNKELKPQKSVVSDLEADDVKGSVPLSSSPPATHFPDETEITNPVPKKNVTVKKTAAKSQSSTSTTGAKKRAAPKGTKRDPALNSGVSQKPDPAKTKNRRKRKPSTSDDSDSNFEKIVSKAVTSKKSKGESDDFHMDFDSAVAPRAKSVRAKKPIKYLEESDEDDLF

Compound	inhibition [1]	further results
COc1cc([C@@H]2c3cc4c(cc3[C@@H](O[C@@H]3O[C@@H]5CO[C@@H](C)O[C@H]5[C@H](O)[C@H]3O)[C@H]3COC(=O)[C@H]23)OCO4)cc(OC)c1O	Active	
COc1cc(-c2c3c(cc4c2[nH]c2ccccc24)COC3=O)cc(OC)c1OC	inactive	
O=C1OCc2cc3c([nH]c4ccccc43)c(-c3ccc4c(c3)OCO4)c21	inactive	
COc1cc(-c2c3c(cc4c2[nH]c2ccccc24)COC3=O)cc(O)c1O	Active	inhibition [2]: Active; Activity (Calf thymus DNA): inactive; pIC50 (HL-60): 6.82; pIC50 [3]: 6.77

Further lines, with some results ahead:

inhibition [1]	Compound	further results
inactive	COc1ccc(-c2c3c(cc4c2[nH]c2ccccc24)COC3=O)cc1	
inactive	COc1cc(OC)cc(-c2c3c(cc4c2[nH]c2ccccc24)COC3=O)c1	
inactive	COc1ccc(-c2c3c(cc4c2[nH]c2ccccc24)COC3=O)cc1OC	Activity (Calf thymus DNA): inactive
